{"source": "PubChem BioAssay AID1885", "about": "(Broad Institute, 2009)", "note": "In all, about 300,000 compounds went through this assay and about 4,400 (1.5%) were called active.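 How the source made its calls: active means mean inhibition across valid replicates above about 55% (limit read from the data); inconclusive means mean below that limit but half or more replicates reach it; inactive means mean below it, under half of replicates reach it.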 The entries come from a sample that favours actives as a whole.", "data": [{"test": "Trypanosoma cruzi replication blockers in host cells – luminescence, NIH3T3 host cells, primary screen (AID 1885);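 further: signal also drops with host cell toxicity which is not excluded here; 0% = plate median of DMSO wells and 100% = zero luminescence signal; higher percent means less beta-gal luminescence so fewer parasites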", "conditions": "T. cruzi beta-gal in NIH3T3, luminescence, 90 h; stronger effect = higher value; concentration not given here", "method_in_brief": "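System: Mouse NIH/3T3 fibroblasts infected with β-gal-expressing T. cruzi Tulahuen C4 | Quantity: NIH/3T3 cells, 5,000 per well | Reagent: 5000 reporter trypomastigotes per well | Dosing: Compound pinned at 50 nL/well, DMSO | Schedule: 3 h host attachment, then at least 90 h co-culture | Detection: GalScreen luminescence, 60 min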", "values": [{"smiles": "COc1ccc(C2CC(c3ccc([N+](=O)[O-])cc3)=NN2C(C)=O)cc1", "note": "(configuration not stated)", "inhibition": "4.42% (inactive)"}, {"smiles": "CC(=O)c1sc(NC(=O)CCCOc2ccccc2C)nc1C", "inhibition": "-0.939% (inactive)"}, {"smiles": "CC1=C(C(=O)OC2CCCCC2)C(c2cccnc2)n2ncnc2N1", "note": "(configuration not stated)", "inhibition": "61.7% (active)"}, {"smiles": "CCCCN(CCCC)CCCNC(=O)CN1C(=O)COc2ccc(S(=O)(=O)N3CCC(C)CC3)cc21", "inhibition": "10.4% (inactive)"}, {"smiles": "Cc1ccccc1OCC(=O)NNC(=O)c1ccc(-n2cncn2)c([N+](=O)[O-])c1", "inhibition": "14.2% (inactive)"}, {"smiles": "CC(C)(C)NCCCOc1ccc(Cl)cc1C(C)(C)C", "inhibition": "33.9% (inactive)"}, {"smiles": "CCOc1ncccc1C(=O)NNC(=O)c1cccc(S(=O)(=O)Nc2ccccc2OC)c1", "inhibition": "0.733% (inactive)"}, {"smiles": "Cc1nn(C)cc1/C=N/NC(=O)c1sc2ccccc2c1Cl", "inhibition": "-4.55% (inactive)"}, {"smiles": "CC(=O)c1ccc(S(=O)(=O)NC2CC(=O)N(c3ccc4c(c3)OCCO4)C2)cc1", "note": "(configuration not stated)", "inhibition": "0.0508% (inactive)"}, {"smiles": "Cc1cccc(/C=N/NC(=O)CNc2cccc3ccccc23)n1", "inhibition": "-0.344% (inactive)"}, {"smiles": "O=C(NCc1ccccc1)C1=C[C@H](C2CC2)C[C@H](OCc2ccc(CO)cc2)O1", "inhibition": "15% (inactive)"}, {"smiles": "CC(=O)Nc1ccc(NC(=O)CSC2=NS(=O)(=O)c3ccccc3N2)cc1", "inhibition": "0.486% (inactive)"}, {"smiles": "COc1ccc(C2CC(c3ccc(C)cc3)Nc3nc(N)nn32)cc1", "note": "(configuration not stated)", "inhibition": "61.3% (active)"}, {"smiles": "Cc1ccc(-n2c(SCC(=O)N3c4ccccc4Sc4ccccc43)nnc2-c2ccncc2)cc1", "inhibition": "63.1% (active)"}, {"smiles": "COc1ccc(-c2cc(C(F)(F)F)nc(NCc3cccnc3)n2)cc1", "inhibition": "49.2% (inactive)"}, {"smiles": "Cc1ccc(C)c(N2CCN(C(=O)CCCCCn3c(=S)[nH]c4ccc(N5CCOCC5)cc4c3=O)CC2)c1", "inhibition": "56.8% (active)"}, {"smiles": "CC(C)c1nc(N2CCOCC2)c(C#N)c2c1COC(C)(C)C2", "inhibition": "12.5% (inactive)"}, {"smiles": "Cc1ccc(-c2nn(-c3ccccc3)cc2C(=O)NCCCN2CCCC2=O)cc1", "inhibition": "-2.8% (inactive)"}, {"smiles": "CCOc1ccc(/C=N/NC(N)=S)cc1", "inhibition": "15.1% (inactive)"}, {"smiles": "Cc1nnc(N/N=C/C2CC=CCC2)[nH]c1=O", "note": "(configuration not stated)", "inhibition": "0.195% (inactive)"}, {"smiles": "CCOc1ccc(S(=O)(=O)Nc2ccc(C(=O)NCCCN3CCCC3=O)cc2)cc1", "inhibition": "3.32% (inactive)"}, {"smiles": "C=CCn1c(SCCOc2ccc(OC)cc2)nnc1C(NC(=O)c1ccc(OC)cc1)C(C)C", "note": "(configuration not stated)", "inhibition": "4.8% (inactive)"}, {"smiles": "COc1ccc(C(O)(C2CCCCC2)C(CN2CCCC2)c2ccccc2)cc1", "note": "(configuration not stated)", "inhibition": "2.61% (inactive)"}, {"smiles": "CC(=O)CC(CC(=O)NC1CCCCC1)c1ccccc1", "note": "(configuration not stated)", "inhibition": "-21.8% (inactive)"}, {"smiles": "COc1cccc(NC(=O)NCc2ccc(F)cc2)c1", "inhibition": "1.25% (inactive)"}, {"smiles": "O=C(NC1CCCCC1)C1CCC(CNS(=O)(=O)c2ccccc2)CC1", "note": "(configuration not stated)", "inhibition": "-8.43% (inactive)"}, {"smiles": "CC(C)CCN1CCN(Cc2cn[nH]c2C2CCCCC2)CC1CCO", "note": "(configuration not stated)", "inhibition": "24.3% (inactive)"}, {"smiles": "C=CCNC(=S)/N=c1/ccccn1Cc1ccccc1", "inhibition": "36.1% (inactive)"}, {"smiles": "Fc1cc(Br)ccc1NC(=S)Nc1cccnc1", "inhibition": "-15.3% (inactive)"}, {"smiles": "Cc1cc(C)nc(S/C=C/C(=O)c2ccccc2)n1", "inhibition": "12% (inactive)"}, {"smiles": "CCOc1ccc(C(=O)CCC(=O)NC2=NCCS2)cc1", "inhibition": "10.9% (inactive)"}, {"smiles": "COc1cccc(NC(=S)N(Cc2ccc(C)cc2)Cc2ccccn2)c1", "inhibition": "78.1% (active)"}, {"smiles": "CN(C)CCOc1ccc(Cl)cc1C(C)(C)C", "inhibition": "57.6% (active)"}, {"smiles": "O=C(N/N=C/c1cccc([N+](=O)[O-])c1)c1ccncc1", "inhibition": "-13.8% (inactive)"}, {"smiles": "Cc1[nH]c2ccccc2c1CCN(Cc1cccs1)C(=S)NC(C)(C)C", "inhibition": "26.1% (inactive)"}, {"smiles": "O=C(O)CCn1c(O)c(C=C2N=c3ccccc3=N2)sc1=S", "inhibition": "-24.7% (inactive)"}, {"smiles": "CCc1ccccc1NC(=O)CN(c1ccc(OC)cc1OC)S(=O)(=O)c1ccccc1[N+](=O)[O-]", "inhibition": "58.4% (active)"}, {"smiles": "Cc1c(NC(=O)C(C)Oc2cccc(Cl)c2)c(=O)n(-c2ccccc2)n1C", "note": "(configuration not stated)", "inhibition": "-6.21% (inactive)"}, {"smiles": "Oc1c(CN2CCN(c3ccc(F)cc3)CC2)cc(Cl)c2cccnc12", "inhibition": "59.9% (active)"}, {"smiles": "Cc1nc(N2CCN(c3ccccn3)CC2)c2c(C)c(C(=O)Nc3ccc(F)c(Cl)c3)sc2n1", "inhibition": "3.99% (inactive)"}, {"smiles": "CCC(=C/c1sc2ccc3ccccc3c2[n+]1C)/C=C1\\Sc2ccc3ccccc3c2N1C", "inhibition": "65.5% (active)"}, {"smiles": "Cc1cc(NC(=O)c2ccc(F)cc2)ccc1NC(=O)c1ccco1", "inhibition": "14% (inactive)"}, {"smiles": "CCOc1ccc(OCc2cccc(C(=O)N(CC)CC)c2)cc1", "inhibition": "14.3% (inactive)"}, {"smiles": "COCCn1nnnc1C(c1cc2ccc(OC)cc2[nH]c1=O)N1CCc2ccccc2C1", "note": "(configuration not stated)", "inhibition": "-9.17% (inactive)"}, {"smiles": "C=C(C)COc1ccc(-c2n[nH]c(C)c2-c2ccccc2)c(O)c1", "inhibition": "-19.2% (inactive)"}, {"smiles": "O=S(=O)(NCCc1csc(-c2ccccc2)n1)c1cccnc1", "inhibition": "8.42% (inactive)"}, {"smiles": "COc1cccc(COc2ccc(N(C)S(=O)(=O)c3ccccc3)cc2)c1", "inhibition": "9.64% (inactive)"}, {"smiles": "CCCCn1c(N)c(N(CC(C)C)C(=O)CSc2ccc([N+](=O)[O-])cc2)c(=O)[nH]c1=O", "inhibition": "6.23% (inactive)"}, {"smiles": "Cc1ccccc1NC(=O)NCC1CCN(Cc2cccc(Cl)c2)CC1", "inhibition": "57.5% (active)"}, {"smiles": "CC(Sc1nnc(-c2ccccc2F)n1C1CC1)C(N)=O", "note": "(configuration not stated)", "inhibition": "-10.8% (inactive)"}, {"smiles": "Cc1ccccc1NCC(=O)N/N=C\\c1ccc([N+](=O)[O-])s1", "inhibition": "64.6% (active)"}, {"smiles": "COc1cc(NS(=O)(=O)c2ccc3ccccc3c2)c2ncccc2c1", "inhibition": "76.5% (active)"}, {"smiles": "CC1CCN(C(=S)c2cccc([N+](=O)[O-])c2)CC1", "inhibition": "1.31% (inactive)"}, {"smiles": "COC(=O)C1=CN(Cc2ccc(OC)cc2)C=C(C(=O)OC)C1c1ccc(O)c(OC)c1", "inhibition": "11.3% (inactive)"}, {"smiles": "CCOc1ccc2nc(N(CCCN(C)C)C(=O)c3ccc(C(=O)c4ccccc4)cc3)sc2c1", "inhibition": "34.6% (inactive)"}, {"smiles": "CC(NC(=O)COC(=O)c1ccc2c(c1)OCO2)c1ccccc1", "note": "(configuration not stated)", "inhibition": "-10.2% (inactive)"}, {"smiles": "O=C1c2ccccc2S(=O)(=O)c2cc(N3CCN(c4ccccn4)CC3)ccc21", "inhibition": "-2.13% (inactive)"}]}]}
